Reference: PMC3275116 (Clinics, 2012)
Read-outs that look alike come from different tables or passages of the source.

Tests used:
PC-3 tumors [1] = type: in vivo; settings: PC-3 tumor-bearing mice
[2] = Biodistribution in healthy Swiss mice; type: in vivo; settings: i.v. 0.1 mL/18.5 MBq, mean ± SD n = 6
How it was run: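 Male Swiss albino mice (20 - 25 g) received 99mTc-labeled conjugate by tail vein (0.1 mL/18.5 MBq). Six mice per time point were killed by cervical dislocation at 5, 30, 90 and 240 min. Organs were excised, weighed and counted on a NaI(Tl) gamma counter; stomach and intestine were counted after removing luminal contents. %ID/g was calculated using injected-dose activity as standard; mean ± SD.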

[3] = system: PC-3 human prostate carcinoma cells; test: In vitro cell binding assay with increasing cold conjugate; type: cell-based; settings: 120 min
How it was run: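 PC3 androgen-independent cells were grown in RPMI 1640 with 10% (v/v) fetal calf serum at 37°C, 5% CO2, harvested near confluency by trypsinization, and seeded at 10^6 cells/well 24 h before assay. Wells received 90 pM 99mTc-labeled peptide with increasing cold conjugate (1 nM to 18 nM) and were incubated 120 min. Cell-associated radioactivity was gamma-counted.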

PC-3 tumors [4] = test: Biodistribution in Nude mice bearing PC-3 tumors; type: in vivo; settings: for Blood uptake / Bone uptake / Heart uptake / Lung uptake / Muscle uptake / Spleen uptake / Stomach uptake / Tumor uptake: mean ± SD n = 6
How it was run: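 Athymic male nude mice (16 - 20 g) received 5.0×10^6 PC3 cells subcutaneously in the upper back; tumors grew 2–3 weeks to about 1 cm diameter. 99mTc-labeled conjugate was given by tail vein and biodistribution evaluated at 30 and 90 min post-injection; blocking groups were coinjected with excess cold conjugate. Organs were excised, weighed and gamma-counted; %ID/g was computed against injected-dose activity; mean ± SD, n = 6.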

[5] = Determination of log P values; type: physicochemical; settings: n-octanol/water 3 mL:3 mL, 100 µL radiotracer, gamma counter, triplicate samples
How it was run: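 Radiotracer (100 µL; 99mTc labeling by stannous-tartrate exchange at 100°C, 20 min) was added to equal volumes (3 mL each) of n-octanol and water, stirred vigorously and centrifuged. Triplicate samples from each phase were gamma-counted to give the partition ratio and log P.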

PC-3 cells = settings: cited from earlier work
[6] = cited from earlier work
DU-145 prostate cells = settings: cited from earlier work

For “FRPNRAQDYNTNK-SAMA-G-G-G-Ahx-NH2 [99mTc-SAMA-G3-Ahx-DUP-1]”, the “cold conjugate-blocked tumor uptake” value (PC-3 tumors [1]; 30 min post-injection) was 82%, the “cold conjugate-blocked tumor uptake” value (PC-3 tumors [1]; 90 min post-injection) was 83% and the Blood uptake ([2]; 5 min) was 1.21±0.02 %ID/g. For the same substance, the Bone uptake ([2]; 5 min) was 0.84±0.17 %ID/g, the Heart uptake ([2]; 5 min) was 0.82±0.14 %ID/g and the Kidney uptake ([2]; 5 min) was 22.62±2.03 %ID/g. The Liver uptake ([2]; 5 min) was 12.31±2.19 %ID/g, the Lung uptake ([2]; 5 min) was 1.48±0.23 %ID/g and the Muscle uptake ([2]; 5 min) was 0.77±0.06 %ID/g. It also gave a Pancreas uptake ([2]; 5 min) of 1.44±0.33 %ID/g, a Spleen uptake ([2]; 5 min) of 1.37±0.18 %ID/g and a Blood uptake ([2]; 30 min) of 0.43±0.06 %ID/g. The Bone uptake ([2]; 30 min) was 0.20±0.01 %ID/g, the Heart uptake ([2]; 30 min) was 0.24±0.07 %ID/g and the Kidney uptake ([2]; 30 min) was 21.06±0.41 %ID/g. It also gave a Liver uptake ([2]; 30 min) of 8.58±1.75 %ID/g, a Lung uptake ([2]; 30 min) of 0.73±0.16 %ID/g and a Muscle uptake ([2]; 30 min) of 0.14±0.04 %ID/g. It also gave a Pancreas uptake ([2]; 30 min) of 0.18±0.11 %ID/g, a Spleen uptake ([2]; 30 min) of 0.28±0.07 %ID/g and a Blood uptake ([2]; 90 min) of 0.08±0.01 %ID/g. It also gave a Bone uptake ([2]; 90 min) of 0.05±0.02 %ID/g, a Heart uptake ([2]; 90 min) of 0.04±0.01 %ID/g and a Kidney uptake ([2]; 90 min) of 7.28±2.07 %ID/g. The Liver uptake ([2]; 90 min) was 1.57±0.57 %ID/g, the Lung uptake ([2]; 90 min) was 0.15±0.037 %ID/g and the Muscle uptake ([2]; 90 min) was 0.51±0.01 %ID/g. The Pancreas uptake ([2]; 90 min) was 0.05±0.01 %ID/g, the Spleen uptake ([2]; 90 min) was 0.09±0.03 %ID/g and the Blood uptake ([2]; 240 min) was 0.05±0.01 %ID/g. For the same substance, the Bone uptake ([2]; 240 min) was 0.05±0.01 %ID/g, the Heart uptake ([2]; 240 min) was 0.03±0.02 %ID/g and the Kidney uptake ([2]; 240 min) was 3.22±0.43 %ID/g. The Liver uptake ([2]; 240 min) was 1.53±0.64 %ID/g, the Lung uptake ([2]; 240 min) was 0.13±0.07 %ID/g and the Muscle uptake ([2]; 240 min) was 0.17±0.07 %ID/g. For the same substance, the Pancreas uptake ([2]; 240 min) was 0.04±0.01 %ID/g, the Spleen uptake ([2]; 240 min) was 0.07±0.02 %ID/g and the “Radioactivity associated with PC3 tumor cells (binding)” value ([3]; 90 pM 99mTc-labeled peptide, no cold peptide, 37°C) was about 1.97%. For the same substance, the “decrease of binding with cold peptide” value ([3]; cold conjugate increased 0 to 18 nM, 90 pM tracer) was 63%, the “Uptake ratio Tumor/blood” value (PC-3 tumors [4]; 30 min post-injection) was 1.23 and the “Uptake ratio Tumor/muscle” value (PC-3 tumors [4]; 30 min post-injection) was 3.15. It also gave a Blood uptake (PC-3 tumors [4]; 30 min post-injection) of 0.69±0.14 %ID/g, a Bone uptake (PC-3 tumors [4]; 30 min post-injection) of 0.31±0.08 %ID/g and a Heart uptake (PC-3 tumors [4]; 30 min post-injection) of 0.41±0.02 %ID/g. The Lung uptake (PC-3 tumors [4]; 30 min post-injection) was 1.24±0.43 %ID/g, the Muscle uptake (PC-3 tumors [4]; 30 min post-injection) was 0.27±0.27 %ID/g and the Spleen uptake (PC-3 tumors [4]; 30 min post-injection) was 0.56±0.13 %ID/g. The Stomach uptake (PC-3 tumors [4]; 30 min post-injection) was 1.05±0.07 %ID/g, the Tumor uptake (PC-3 tumors [4]; 30 min post-injection) was 0.85±0.19 %ID/g and the “Uptake ratio Tumor/blood” value (PC-3 tumors [4]; 90 min post-injection) was 1.78. The “Uptake ratio Tumor/muscle” value (PC-3 tumors [4]; 90 min post-injection) was 1.32, the Blood uptake (PC-3 tumors [4]; 90 min post-injection) was 0.23±0.06 %ID/g and the Bone uptake (PC-3 tumors [4]; 90 min post-injection) was 0.30±0.05 %ID/g. The Heart uptake (PC-3 tumors [4]; 90 min post-injection) was 0.10±0.10 %ID/g, the Lung uptake (PC-3 tumors [4]; 90 min post-injection) was 0.34±0.27 %ID/g and the Muscle uptake (PC-3 tumors [4]; 90 min post-injection) was 0.31±0.11 %ID/g. The Spleen uptake (PC-3 tumors [4]; 90 min post-injection) was 0.54±0.19 %ID/g, the Stomach uptake (PC-3 tumors [4]; 90 min post-injection) was 0.72±0.27 %ID/g and the Tumor uptake (PC-3 tumors [4]; 90 min post-injection) was 0.41±0.11 %ID/g. For the same substance, the partition ratio [5] was 0.00389.
For FRPNRAQDYNTN [DUP-1], the “binding to PC-3 cells” value (PC-3 cells) is given as “high affinity”, the serum stability [6] is given as “serum-instable” and the “binding to DU-145 prostate cells” value (DU-145 prostate cells) is given as “high affinity”.
